Cl transport mod: KCC2 (human) Cl- transport modulation. Q9H2X9. KCC2 cells, thallium flux FluoZin-2 fluorescence. B-score of Tl+ flux slope (higher = more flux/activation; lower = inhibition) at 10 µM. hit rate 2.2% among 190,000. AID 1456;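 active = thallium flux slope and its plate-corrected score both differing from the plate sample mean at a set confidence after two filtering rounds, in either direction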;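 also: slope of fluorescence scaled to starting intensity during 10 to 20 s after thallium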
KCNQ1 pot: potentiators or activators of human KCNQ1 potassium channel. B-score at 10 µM. hit rate 0.35% among 310,000. AID 2648. P51787. CHO-K1 KCNQ1, thallium flux FluxOR fluorescence; stronger effect = higher value;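 active = fluorescence ratio B-score, a plate-corrected score, at least three library SD, with initial intensity B-score within 5 SD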
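assay system = KCNQ1-transfected CHO-K1 cells | medium = assay buffer with matched DMSO | probe or stimulus = depolarizing K+/Tl+ stimulus, K2SO4 and Tl2SO4 each 12.5 mM in 5x stock | dosing = single dose | incubation = dye 90 min, compound 20 min, room temperature | detection = kinetic FluxOR fluorescence, 10 s baseline plus 110 s post-stimulus | evaluation = ratio B score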
KCNQ1 inh: human KCNQ1 channel inhibition; hit rate 1.3% among 310,000; CHO-K1 KCNQ1, FluxOR thallium flux fluorescence; stronger effect = higher value; AID 2642; B-score at 10 µM; P51787;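 active = compounds whose thallium flux B-score, printed positive for inhibition, exceeds three library SD while starting fluorescence stays within three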;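 also: channel opened by potassium depolarization with thallium stimulus after 20 min compound exposure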
KCNK3 block: human KCNK3 channel inhibition, primary screen; O14649; CHO-KCNK3 thallium flux, FluxOR fluorescence; stronger effect = lower value; B-score at 10 µM; hit rate 0.84% among 340,000; AID 602410;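 active = B-score under library mean minus 4 SD, starting fluorescence ratio at most library mean plus 5 SD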;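 also: more negative B-score means stronger inhibition of thallium flux through KCNK3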
KCNK9 inh: human KCNK9 channel inhibition; HEK293 KCNK9, FluxOR thallium flux fluorescence; stronger effect = lower value; B-score at 10 µM; hit rate 1.2% among 310,000;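 active = ratio B-score over 3 SD below the library mean, with starting fluorescence within 5 SD of its mean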;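 also: negative B-score means less thallium flux so channel inhibition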
hERG protect: compounds protecting human hERG from proarrhythmic drug block; CHO-hERG, FluxOR thallium flux, dofetilide IC70 present; activation (rescue from dofetilide block), less the hit threshold, % at 10 µM; hit rate 0.51% among 310,000; Q12809;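 active = activation above the mean of controls blocked by dofetilide plus 5 SD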;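 also: thallium influx through hERG after potassium depolarization seen as dye fluorescence rise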
KCNK9 block conf: confirmation of human KCNK9 potassium channel inhibitors | shares compounds with KCNK9 inh | HEK293 KCNK9 cells, FluxOR thallium flux fluorescence | inhibition, % at 10 µM | hit rate 43% among 4,900 | AID 492992;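 active = thallium signal inhibited by more than 5 SD of the compound-free buffer control wells, on both duplicate plates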
Kir2-1 spec: tests whether KCNK9 modulators also affect mouse Kir2.1; shares compounds with KCNK9 inh; hit rate 4% among 4,900; Kir2.1 cells, FluxOR thallium flux fluorescence; inhibition, % at 10 µM; AID 492993;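 active = thallium signal drop more than 5 SD beyond the mean of the no-compound control wells, seen in both duplicate plates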;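 also: signal is fluorescence rise after thallium addition divided by baseline fluorescence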
Target sequence (P35561 whole entry, looked up): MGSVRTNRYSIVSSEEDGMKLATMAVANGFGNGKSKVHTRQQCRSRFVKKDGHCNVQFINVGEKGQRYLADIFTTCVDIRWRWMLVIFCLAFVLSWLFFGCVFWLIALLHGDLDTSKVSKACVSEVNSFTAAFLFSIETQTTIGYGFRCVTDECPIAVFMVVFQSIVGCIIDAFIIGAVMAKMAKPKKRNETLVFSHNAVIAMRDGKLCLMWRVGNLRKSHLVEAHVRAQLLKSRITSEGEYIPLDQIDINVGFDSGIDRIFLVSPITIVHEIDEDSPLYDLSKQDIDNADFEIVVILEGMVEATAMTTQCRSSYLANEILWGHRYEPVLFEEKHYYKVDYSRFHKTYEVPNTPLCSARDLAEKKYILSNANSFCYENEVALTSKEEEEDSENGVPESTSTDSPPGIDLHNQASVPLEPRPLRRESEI
HEK293 Tl ctr: second counter-screen for KCNK9 modulators: effect in non-induced cells. AID 492997. shares compounds with KCNK9 inh. hit rate 40% among 4,900. inhibition, % at 10 µM. non-induced KCNK9-HEK293, FluxOR thallium flux;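 active = thallium signal drop beyond 5 SD of the untreated control mean, on both duplicate plates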
Large screens that a line does not name were inactive (follow-up assays come after a bar, where shown). An excerpt weighted towards active compounds, which were near 4.1% of everything screened.

CC(=O)N1CCN(C(=O)COc2ccc3oc4c(c3c2)CCCC4)CC1	none (no result: Cl transport mod)
COc1ccc(C)cc1S(=O)(=O)Nc1cccnc1	none
CC(=O)Nc1cc(C(=O)N(C)Cc2ccco2)ccc1Sc1ccc(C)cc1	none
CC(=O)N1N=C(c2ccc(C)cc2)OC1c1ccc(C)cc1 (stereo not drawn)	none
CCc1nnc(NC(=O)CSc2nc(C)c3c(c2C#N)CCCC3)s1	none (no result: Cl transport mod)
COc1cc(N2CCCC2)c(OC)cc1/C=C(/C#N)c1cccc(F)c1	KCNQ1 inh 7, KCNK3 block -10.5, KCNK9 inh -12.4 | KCNK9 block conf 61.0% | Kir2-1 spec 35.0% | HEK293 Tl ctr 50.0%
CSc1nsc(SCC(=O)Nc2ccccc2C(=O)O)n1	none (no result: Cl transport mod)
N#CCC(=O)N/N=C/c1cc(Br)ccc1OCc1cccc2ccccc12	KCNK9 inh -10 (no result: Cl transport mod) | KCNK9 block conf 47% | Kir2-1 spec inactive | HEK293 Tl ctr 26%
Cn1cc(CN2CCN(c3ccc(Cl)cn3)CC2)c(-c2ccccc2F)n1	none (no result: Cl transport mod) | KCNK9 block conf inactive | Kir2-1 spec inactive | HEK293 Tl ctr inactive
COc1ccccc1Cc1noc(COc2cccc(C)c2C)n1	none | KCNK9 block conf inactive | Kir2-1 spec inactive | HEK293 Tl ctr inactive
CCOC(=O)c1ccc(N/C(=N\S(=O)(=O)c2ccccc2C)c2ccccc2)cc1	KCNK9 inh -8.4 | KCNK9 block conf 39% | Kir2-1 spec inactive | HEK293 Tl ctr 28%
O=C(NNC1CC(c2ccccc2)=NN1C(=O)c1ccccc1)c1ccccc1 (stereo not drawn)	none
NC(=O)COC(=O)c1c2c(nc3ccccc13)CCCC2	none
Cc1cc(NC(=O)c2cccs2)ncc1NC(=O)C(C)C	none (no result: Cl transport mod)
CCn1cc(CN2CCN(C)C(CCO)C2)c2ccccc21 (stereo not drawn)	none (no result: Cl transport mod)
CC(=O)c1cccc(NC(=S)Nc2ccn(Cc3cccc4ccccc34)n2)c1	none | KCNK9 block conf inactive | Kir2-1 spec inactive | HEK293 Tl ctr inactive
O=C(NNC(=S)Nc1ccc(Cl)cc1Cl)c1ccc(N2CCOCC2)c([N+](=O)[O-])c1	KCNQ1 inh 6 | KCNK9 block conf inactive | Kir2-1 spec inactive | HEK293 Tl ctr inactive
O=C1NC[C@@H](c2ccccc2)OC(=O)[C@@H](Cc2ccc(F)cc2)CC/C=C/C[C@H]1CC(=O)N(CCO)Cc1ccccc1	none (no result: Cl transport mod, KCNQ1 pot, KCNQ1 inh, KCNK9 inh, hERG protect)
CC(C)CNC(=O)c1nn(Cc2ccccc2)c(=O)c2ccccc12	none (no result: Cl transport mod)
Cc1cc(-c2nn(-c3ccccc3F)cc2CN2CCN(c3ccccn3)CC2)c(C)s1	none (no result: Cl transport mod) | KCNK9 block conf inactive | Kir2-1 spec inactive | HEK293 Tl ctr inactive
CCCCN(C(=O)c1ccc(Cl)cc1)C1CC2CCC(C1)N2C (stereo not drawn)	none
Cc1oc(-c2cccc(C(F)(F)F)c2)nc1CN1CCN(c2ccccn2)CC1	none (no result: Cl transport mod) | KCNK9 block conf inactive | Kir2-1 spec inactive | HEK293 Tl ctr inactive
CN(CC(=O)Nc1cccc(S(=O)(=O)N2CCCC2)c1)CC(=O)Nc1ccc(F)c(F)c1F	none (no result: Cl transport mod, KCNQ1 pot, KCNQ1 inh, KCNK9 inh, hERG protect)
CC(C)[C@H](NC(=O)c1ccccc1Cl)C(=O)Nc1nc(-c2ccccn2)cs1	KCNK9 inh -9.31 | KCNK9 block conf 42.5% | Kir2-1 spec inactive | HEK293 Tl ctr 34.0%
CN(C)S(=O)(=O)c1cc(NC2CC(=O)N(c3ccc(F)cc3)C2=O)ccc1Cl (stereo not drawn)	none
CCCN1CCC(=O)N([C@H](CO)CC(C)C)CC1	none (no result: Cl transport mod)
COCc1cc(Sc2ccc(Br)cc2)nc(-c2ccccc2)n1	none

High-throughput results from PubChem.
